Scp1 inh – Scp-1 phosphatase inhibitors, primary screen, biochemical, colorimetric, uHTS | Carboxy-terminal domain RNA polymerase II polypeptide A small phosphatase 1 (Homo … | Recombinant Scp1, phosphopeptide, malachite green phosphate absorbance | inhibition, % at 20 µM | hit rate 0.88% among 340,000 | AID 493091, 2011;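 active = inhibition above about 50% at 20 µM, limit read from the data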;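 note: plate controls were DMSO wells with enzyme for no effect and wells lacking enzyme for full effect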
Target sequence (Q9GZU7 76-261 limits assumed): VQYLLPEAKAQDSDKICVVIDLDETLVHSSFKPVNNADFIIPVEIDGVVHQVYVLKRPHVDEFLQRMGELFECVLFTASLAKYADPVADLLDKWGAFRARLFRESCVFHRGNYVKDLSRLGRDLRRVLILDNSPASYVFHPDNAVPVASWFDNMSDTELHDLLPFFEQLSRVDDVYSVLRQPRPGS
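Test system: SCP-1 catalytic domain; Buffer or medium: Acidic Tris acetate buffer with magnesium and detergent; Also added: Phosphorylated 17-residue peptide substrate; Compound: single 20 µM dose, 1% DMSO; Schedule: enzyme reaction 45 min at room temperature, colour 5 min, stabilisation 30 min; Signal: Phosphate-binding colour reagent, absorbance read at 630 nm.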
DNMT1 inh – human DNMT1 methyltransferase inhibitors, primary screen, biochemical, molecular beacon, fluorescence, HinP1I cleavage, uHTS | hit rate 0.83% among 360,000 | DNA (cytosine-5)-methyltransferase 1 (Homo sapiens), P26358 | inhibition (reported as % activation of signal), % at 10 µM; in the data active = inhibition above about 50%
STEP inh – STEP phosphatase inhibitors, primary screen, biochemical, fluorescence intensity, uHTS; Tyrosine-protein phosphatase non-receptor type 5 (Homo sapiens), P54829; recombinant STEP, OMFP fluorogenic substrate; inhibition, % at 20 µM; hit rate 0.25% among 360,000;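 active = inhibition at 20 µM, scaled per plate between control wells, above about 37%, limit read from the data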;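 note: 0% = DMSO with enzyme and substrate and 100% = substrate only without enzyme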
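Test system: STEP tyrosine phosphatase / Reagent: OMFP at 25 µM / Doses: 20 µM, 1% DMSO / Read-out: percent inhibition scaled to no-enzyme and uninhibited-enzyme controls, plate-pattern corrected / Detection: FITC-channel fluorescence of OMFP product / Medium: Bis-Tris buffer pH 6.0, 2.5 mM DTT, 0.005% Tween 20 / Schedule: 20 min at room temperature, dark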
LMPTP inh – LMPTP phosphatase inhibitors, primary screen, biochemical, fluorescence intensity, uHTS | inhibition, % at 20 µM | recombinant LMPTP-A, OMFP fluorogenic substrate | hit rate 0.22% among 360,000 | Low molecular weight phosphotyrosine protein phosphatase (Homo sapiens), P24666;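 active = compounds that cut the enzyme signal by at least half of the control window in the single-dose screen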;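 note: plate controls were DMSO wells with enzyme plus substrate for no effect and substrate without enzyme for full effect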
Target sequence (P24666 whole entry, looked up): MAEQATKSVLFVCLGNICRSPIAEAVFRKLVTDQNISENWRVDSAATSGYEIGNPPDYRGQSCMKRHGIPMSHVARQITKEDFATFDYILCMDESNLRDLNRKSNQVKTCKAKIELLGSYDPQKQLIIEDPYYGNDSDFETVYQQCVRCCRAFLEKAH
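test system = LMPTP-A | amount = 0.625 nM LMPTP-A final | reagent = fluorogenic phosphatase substrate OMFP at 400 µM final | incubation = 50 min at room temperature | benchmarks = no-enzyme low control, uninhibited high control | medium = Bis-Tris pH 6.0, DTT, detergent | signal = fluorescence intensity of OMFP turnover product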
SUMO1 PPI mod – modulators of SUMO1 protein-protein interactions, primary screen, biochemical, uHTS; Small ubiquitin-related modifier 1 (Homo sapiens), P63165; SUMO1 binding to a labelled peptide, TR-FRET, 1 h; inhibition, % at 20 µM; hit rate 0.33% among 360,000; AID 602429, 2012; in the data active = inhibition above about 37%
Target sequence (P63165 whole entry, looked up): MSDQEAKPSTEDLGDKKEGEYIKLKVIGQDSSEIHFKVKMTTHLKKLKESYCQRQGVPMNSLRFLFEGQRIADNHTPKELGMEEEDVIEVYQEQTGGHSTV
Scp1 confirm – Scp-1 phosphatase inhibitors, retest, confirmation, biochemical, colorimetric, single concentration. shares compounds with Scp1 inh. recombinant SCP-1 catalytic domain, phosphate release, malachite green absorbance. inhibition, % at 20 µM. hit rate 61% among 2,500. AID 540281, 2011;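 note: plate controls were DMSO with enzyme for no effect and buffer wells lacking enzyme for full effect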
MG interference – colorimetric readout interference by compounds, confirmation, artefact control for Scp-1 inhibitor project, biochemical, single concentration. shares compounds with Scp1 inh. Colorimetric interference counterscreen, malachite green absorbance 630 nm. apparent inhibition (interference), % at 20 µM. 2,500 tested, under 10 active. AID 540313, 2011;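 note: compounds added after enzyme reaction finished so only phosphate colour detection is probed; plate controls were DMSO wells with completed Scp-1 reaction for no effect and substrate wells lacking enzyme for full effect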
Scp-1 Tm shift – Scp-1 binding by thermal shift, confirmation, orthogonal assay for Scp-1 inhibitor project, biophysical, differential scanning fluorimetry; thermal shift relative to vanadate control, % at 40 µM; AID 540329, 2011; shares compounds with Scp1 inh; hit rate 25% among 1,500; Recombinant SCP1, Sypro Orange thermal shift Tm;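 active = substances whose mean melting-temperature shift, as a percentage of the reference inhibitor's shift, reaches about 5.3%, limit read from the data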;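 note: 0% = Tm of DMSO wells and 100% = Tm with sodium orthovanadate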
Beacon interf DR – spectral interference with molecular beacon fluorescence, dose response, artefact control for DNMT1 inhibitor project, biochemical, fluorescent molecular beacon; shares compounds with DNMT1 inh; spectral interference counter-screen; IC50, µM; 200 tested, under 10 active; call rule not given here
DNMT1 confirm – DNMT1 methyltransferase inhibitor retest, confirmation, biochemical, molecular beacon, fluorescence, single concentration; shares compounds with DNMT1 inh; DNMT1 molecular beacon HinP1I cleavage; inhibition, % at 10 µM; hit rate 8% among 2,300; AID 602385, 2012;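 active = average inhibition of at least 30% in the single-concentration confirmation test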
Beacon interf – counter-screen for DNMT1 inhibitors: spectral interference | shares compounds with DNMT1 inh | DNMT1 molecular beacon spectral interference counterscreen, fluorescence 485/520 | activation (fluorescence interference), % at 10 µM | hit rate 1% among 2,300;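 active = activation of at least 30% at 10 µM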;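 note: DNMT1 catalytic domain with a HinP1I cleavage step and a FAM/dabcyl DNA beacon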
STEP conf – STEP phosphatase inhibitor hit confirmation, biochemical, fluorescence intensity, single concentration; shares compounds with STEP inh; recombinant STEP, OMFP fluorogenic substrate; inhibition, % at 20 µM; hit rate 32% among 520; AID 623866, 2012; call rule not given here;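 note: 0% = enzyme with substrate plus DMSO and 100% = substrate without enzyme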
An asterisk follows results filed as active; . = not tested or not shown. In the library only some 1.7% were active in any assay of this set; here they are far more common.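 Rule for the calls, unless noted: active = inhibition of at least 30% at 20 µM; inactive = the rest.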

SMILES	Scp1 inh	DNMT1 inh	STEP inh	LMPTP inh	SUMO1 PPI mod	Scp1 confirm	MG interference	Scp-1 Tm shift	STEP conf	others
Cc1c(CCC(=O)O)c(=O)oc2c(C)c(OCc3cc4c(cc3Cl)OCO4)ccc12	59.4*	2.2	94.0*	76.6*	81.1*	38.7*	-20.8	-35.9	50.9*
Cc1ccc(-n2c(C)nc3oc4ccccc4c(=O)c3c2=O)cc1	68.4*	99.4*	49.0*	60.9*	24.8	60.7*	-9.5	4.8	84.7*	DNMT1 confirm=6.5;Beacon interf=-1.8
CCOC(=O)C1=C(C)N=c2s/c(=C\c3ccc(C(=O)O)cc3)c(=O)n2C1c1ccc(F)cc1 (stereo not drawn)	7.5	1.3	10.7	0.8	-18.1	.	.	.	.
CN(CCc1ccccc1)C(C(=O)Nc1ccc2c(c1)OCCO2)C1CC1 (stereo not drawn)	.	3.2	-1.1	-1.2	-2.3	.	.	.	.
Cc1ccc(C2C(/C=C3/SC(=S)NC3=O)=C(c3cccs3)Oc3ccccc32)cc1 (stereo not drawn)	0.4	83.1*	0.4	7.3	1.2	.	.	.	.	Beacon interf DR=>99;DNMT1 confirm=71.6*;Beacon interf=-13.4
C=CC1=C(C(=O)O)N2C(=O)C(NC(=O)Cc3ccccc3)C2SC1 (stereo not drawn)	96.2*	89.9*	87.9*	72.9*	84.7*	78.2*	-6.8	1.2	35.8*	DNMT1 confirm=5.4;Beacon interf=4.1
O=C(N/N=C/c1ccoc1)c1cc(O)cc(O)c1	63.5*	93.4*	60.9*	35.4	43.3*	58.0*	-16.2	4.4	98.1*	Beacon interf DR=>99;DNMT1 confirm=21.2;Beacon interf=-4.8
O=C(NN=Cc1ccc(O)c(O)c1)c1ccccc1	.	12.7	1.6	3.6	-5.7	.	.	.	.
O=C(CCN1C(=O)/C(=C/c2ccc(Cl)cc2)SC1=S)Nc1ccc(C(=O)O)cc1	91.6*	2.7	48.6*	75.3*	-4.5	69.4*	-14.2	-2.0	14.5
O=C(NCCC1=CCCCC1)C(=O)NCc1ccccc1	-5.7	4.5	-4.1	-1.2	2.3	.	.	.	.
O=C(Cc1ccc(NC(=O)C2CCN(C(=O)C3CC3)CC2)cc1)Nc1cccc(C(=O)N2CCCC2)c1	-8.0	2.6	-0.8	-2.1	-3.1	.	.	.	.
C=CCn1c(O)c(N=NC(=O)CNC(=O)/C=C/c2ccco2)c2ccccc21	90.1*	93.1*	11.9	20.5	-6.4	48.5*	-16.9	4.7	.	DNMT1 confirm=10.5;Beacon interf=1.5
Cc1ccc(S(=O)(=O)NC(=O)c2cccc(Br)c2)cc1	-6.7	3.2	0.9	0.5	0.4	.	.	.	.
CC(=O)N1CCOc2ccc(S(=O)(=O)NCc3ccc(F)cc3)cc21	61.8*	26.3	73.0*	22.4	-2.4	50.0*	-16.1	-8.9	30.1*
O=C(Nc1cc([N+](=O)[O-])ccc1O)c1cccc(C(=O)Nc2cc([N+](=O)[O-])ccc2O)c1	98.3*	-3.2	99.4*	96.6*	56.3*	95.9*	-2.7	16.0*	58.5*
O=C(NCCN1CCNC1=O)C1CCC(=O)N(Cc2cccc(C(F)(F)F)c2)C1 (stereo not drawn)	-1.1	-0.5	-2.4	-1.6	-2.4	-19.4	-16.2	.	.
N#Cc1c(/N=C/c2ccc(-c3ccccc3C(=O)O)o2)sc2c1CCCC2	57.4*	51.7*	17.3	3.2	-8.3	43.4*	-20.8	8.0*	.	DNMT1 confirm=3.0;Beacon interf=5.0
CCc1nc2sc3c(c2c(=O)n1CCO)CCC3	0.3	2.0	1.7	-2.6	5.4	.	.	.	.
COc1ccccc1N1CCN(CCCCOc2ccc(C)cc2C)CC1	-5.1	-3.4	0.8	0.3	4.8	.	.	.	.
O=C(N/N=C/c1ccccc1Cl)c1nc2ccc([N+](=O)[O-])cc2c(=O)[nH]1	70.2*	0.2	54.0*	39.7	3.3	31.7*	-18.4	7.5*	7.6
Cc1cc([N+](=O)[O-])c2ccccc2c1NS(=O)(=O)c1ccccc1	-16.0	1.0	0.0	0.4	-16.8	.	.	.	.
O=S(=O)(c1ccc2c(c1)CCN2)N1CCOCC1	-0.7	101.7*	-0.1	0.5	-0.7	.	.	.	.	DNMT1 confirm=2.9;Beacon interf=4.8
O=S(c1ccccc1O)S(=O)c1ccccc1O (stereo not drawn)	35.9	17.3	1.1	2.6	10.5	.	.	.	.
CSc1ccccc1NC(=O)COC(=O)Cn1cc(C(F)(F)F)ccc1=O	-4.8	2.4	-2.2	-0.3	1.3	.	.	.	.
COc1ccc(NC(=O)/C(C#N)=C\c2ccc(OCc3ccc(C(=O)O)cc3)c(OC)c2)cc1	75.4*	-4.8	89.4*	75.7*	8.0	62.0*	-7.1	-9.5	4.9
COc1ccc(C(=O)NCCS(=O)(=O)N2CCCC2)cc1	-8.2	1.4	-0.5	-1.1	1.7	.	.	.	.
O=C(CN1C(=O)NC2(CCCC2)C1=O)Nc1cccc(C(F)(F)F)c1	-4.7	-0.8	-2.1	0.6	2.8	.	.	.	.
CC(Sc1nc2ccc(Br)cc2[nH]1)C(=O)O (stereo not drawn)	-6.5	5.4	0.9	-1.3	3.1	.	.	.	.
CCc1cc(=O)oc2c(C)c(OCC(=O)NCCCN3CCCC3=O)ccc12	-0.3	2.4	0.3	0.7	-2.8	.	.	.	.
